Results on one compound are retold here after ChEMBL document CHEMBL4033782, “Structural Modification of Natural Product Tanshinone I Leading to Discovery of Novel Nitrogen-Enriched Derivatives with Enhanced Anticancer Profile and Improved Drug-like Properties” (J Med Chem, 2018).

SMILES strings stand for the structures.

One data set concerns MGC-803. Put plainly: Antiproliferative activity against human MGC803 cells after 72 hrs by sulforhodamine B assay. It is filed as functional, cell-based. The note with it: MGC-803, 72 h. In outline:
(§1)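 Cells grown in ATCC-specified medium with 10% heat-inactivated FBS, penicillin/streptomycin and 10 mM Hepes, at 37 °C under 5% CO2. Seeded, cultured overnight, then exposed to gradient concentrations for 72 h. Growth read by SRB staining; inhibition % = [1−(A450 treated/A450 control)]×100. IC50 obtained by the Logit method from independent experiments.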
A general note: The SRB assay estimates cell density from bound dye.

The nature of data set [1]: Half life in rat liver microsomes at 0.1 uM up to 60 mins by LC-MS/MS analysis. It is filed as ADME, microsome. Put shortly: (§2)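 Compound at 0.1 μM final (0.01% DMSO, 0.005% BSA) incubated at 37 °C with human, rat or mouse liver microsomes (0.33 mg/mL protein) in 0.1 M Tris/HCl pH 7.4, with 5 mM MgCl2 and 1 mM NADPH. Samples taken at 0, 7, 17, 30 and 60 min, quenched by methanol precipitation, centrifuged, and parent measured by LC-MS/MS. T1/2 and Clint derived.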
On the technique in general: Microsomes from liver hold many membrane-bound enzymes, among them those of drug oxidation.

Data set [2] relates to Liver. Put plainly: Intrinsic clearance in rat liver microsomes assessed per mg protein up to 60 mins by LC-MS/MS analysis. The settings on record: 1 h. It is filed as ADME, microsome. In outline:
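Liver microsomes (0.33 mg/mL protein) in 0.1 M Tris/HCl pH 7.4 with 5 mM MgCl2, 1 mM NADPH, compound at 0.1 μM final (0.01% DMSO, 0.005% BSA), 37 °C; samples at 0, 7, 17, 30, 60 min quenched in methanol, centrifuged, LC-MS/MS; T1/2 and Clint per g protein derived.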

Data set [3] concerns HCT-116. Put plainly: Induction of apoptosis in human HCT116 cells pretreated with Z-VAD-FMK pan-caspase inhibitor for 1 hr assessed as late apoptotic cells at 2 uM after 48 hrs by Annexin V-FITC/propidium iodide staining-based FACS analysis (reference value: 3.15%). It is filed as functional. Details: scale not given: the % may be the effect or the level left. (Flow cytometry measures light scatter and fluorescence of single cells or particles in a stream.)

In another data set the test system is HUVEC. In words: Antiproliferative activity against human HUVEC cells after 72 hrs by sulforhodamine B assay. It is filed as cell-based. Put shortly:
as §1

A short description of data set [4]: Clearance in Sprague-Dawley rat at 1.0 mg/kg, iv. It is filed as ADME, organism-based. The settings on record: in vivo. Put shortly:
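Male SD rats dosed i.v. at 1.0 mg/kg or orally at 3.0 mg/kg. Vehicle is DMSO, Tween 80 and normal saline. Plasma concentration–time data give CL, Vss, T1/2, Cmax, Tmax, MRT, AUC and oral bioavailability F.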

Data set [5] deals with Liver. Put plainly: Intrinsic clearance in mouse liver microsomes assessed per mg protein up to 60 mins by LC-MS/MS analysis. The settings on record: 1 h. It is filed as ADME, microsome. In outline:
as §2

The test system of another data set is BT-474. Put plainly: Antiproliferative activity against human BT474 cells after 72 hrs by sulforhodamine B assay. It is filed as functional, cell-based. The note with it: BT-474, 72 h. Put shortly: as §1
The test system of data set [6] is HCT-116. Put plainly: Induction of apoptosis in human HCT116 cells assessed as early apoptotic cells at 1 uM after 48 hrs by Annexin V-FITC/propidium iodide staining-based FACS analysis (reference value: 2.35%). It is filed as functional.
Data set [7] relates to HCT-116. Put plainly: Induction of apoptosis in human HCT116 cells assessed as early apoptotic cells at 2 uM after 48 hrs by Annexin V-FITC/propidium iodide staining-based FACS analysis (reference value: 2.35%). It is filed as functional.

In general, IC50 refers to the concentration at which inhibition is half-maximal. As usually defined, the half-life is how long it takes for the measured level to halve. Usually clearance stands for the volume of plasma or blood freed of the substance per unit of time. Turning to `CCN(CC)CCCn1c2c(c3ccccc3c1=O)C(=O)C(=O)c1cc(C)oc1-2`, the IC50 with MGC-803 came out at 260 nM; in the data set on HUVEC it was 2520 nM; with BT-474, 770 nM. The same compound displayed a half-life at 0.1 µM in data set [1] of 1.26 h. In addition, the intrinsic clearance in the data set with Liver [2] amounted to 27.7 mL/min/g; in the data set with Liver [5], 38.5 mL/min/g. In addition, the values for the Activity in the data set on HCT-116 [3], with HCT-116 [6] and in the data set on HCT-116 [7] were 22.49%, 8.61% and 23.98%, respectively. The compound further showed a clearance in data set [4] of 176 mL/min/kg.
